Changes are numbered by the printed parent chain.
Experiments:
P2X1 receptor K140A = biological target: T1, P2X1 receptor K140A (Homo sapiens, UniProt P51575, K140A); assay: Saturation radioligand binding with [3H]-α,β-methylene ATP
T1 sequence (P51575 1-399 K140A): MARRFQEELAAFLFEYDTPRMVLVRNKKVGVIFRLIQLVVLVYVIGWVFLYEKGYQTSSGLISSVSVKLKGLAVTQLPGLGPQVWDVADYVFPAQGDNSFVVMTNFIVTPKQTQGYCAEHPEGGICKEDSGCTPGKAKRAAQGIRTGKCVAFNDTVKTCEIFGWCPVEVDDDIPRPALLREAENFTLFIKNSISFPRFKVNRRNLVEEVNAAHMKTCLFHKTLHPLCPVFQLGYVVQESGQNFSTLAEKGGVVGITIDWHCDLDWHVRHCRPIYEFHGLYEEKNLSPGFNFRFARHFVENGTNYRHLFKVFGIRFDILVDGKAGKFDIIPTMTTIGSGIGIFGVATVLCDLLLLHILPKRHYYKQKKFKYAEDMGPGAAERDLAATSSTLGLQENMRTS
How it was run: (§1)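 Whole HEK293 Flp-In T-REx cells stably expressing receptor, tetracycline-induced (150 ng/ml, 2 days), 15,000 cells/well, washed in HEPES binding buffer pH 7.4 with Ca2+/Mg2+. Increasing [3H]-α,β-methylene ATP added, 3 h room temperature with gentle agitation; non-specific binding with 10 μM ATP. Ice-cold 0.9% NaCl washes, scintillation counting (CCPM). Specific binding fitted one-site; values above 300 nM termed not defined.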

P2X1 receptor R292A = biological target: T2, P2X1 receptor R292A (Homo sapiens, UniProt P51575, R292A); assay: as above
T2 sequence (P51575 1-399 R292A): T1 sequence (P51575 1-399 K140A) with A140K, R292A
How it was run: as §1

P2X1 receptor D97A = biological target: T3, P2X1 receptor D97A (Homo sapiens, UniProt P51575, D97A); assay: as above
T3 sequence (P51575 1-399 D97A): T1 sequence (P51575 1-399 K140A) with D97A, A140K
How it was run: as §1

P2X1 receptor K136A = biological target: T4, P2X1 receptor K136A (Homo sapiens, UniProt P51575, K136A); assay: as above
T4 sequence (P51575 1-399 K136A): T1 sequence (P51575 1-399 K140A) with K136A, A140K
How it was run: as §1

P2X1 receptor D170A = biological target: T5, P2X1 receptor D170A (Homo sapiens, UniProt P51575, D170A); assay: Calcium ion influx assay; format: cell-based
T5 sequence (P51575 1-399 D170A): T1 sequence (P51575 1-399 K140A) with A140K, D170A
How it was run: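 Tetracycline-induced (150 ng/mL, 2 days) stable HEK293 Flp-In T-REx cells at 15,000 cells/well, loaded with Fluo-8 for 1 h at 37 °C in probenecid-containing HEPES buffer, pH 7.4. Then 30 min buffer incubation, 20 s baseline, agonist addition and 2 min reading (ex 485/em 525 nm). Max-minus-min fluorescence normalised to 10 µM ionomycin, rescaled 0–100. Constrained four-parameter fit; EC50 per experiment; four independent experiments, triplicate.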

P2X1 receptor R139A = biological target: T6, P2X1 receptor R139A (Homo sapiens, UniProt P51575, R139A); assay: Calcium ion influx assay; format: cell-based
T6 sequence (P51575 1-399 R139A): T1 sequence (P51575 1-399 K140A) with R139A, A140K

binding affinity compared to WT-P2X1 (P2X1 receptor K140A): comparable to that of WT-P2X1 | binding affinity compared to WT-P2X1 (P2X1 receptor R292A): reduced | binding affinity compared to WT-P2X1 (P2X1 receptor D97A): similar | binding affinity compared to WT-P2X1 (P2X1 receptor K136A): similar | fold decrease in potency compared to WT-P2X1 (P2X1 receptor D170A): 58 fold | fold decrease in potency compared to WT-P2X1 (P2X1 receptor R139A): 3.5 fold
Compound: Nc1ncnc2c1ncn2[C@@H]1O[C@H](COP(=O)(O)CP(=O)(O)OP(=O)(O)O)[C@@H](O)[C@H]1O [α,β-methylene ATP]
desensitisation rate compared to WT-P2X1 (P2X1 receptor R139A; maximal α,β-methylene ATP): significantly slowed the desensitisation rate

From PMC11439047 (Nature Communications, 2024)
